# Measured values from paper PMC4353613 (Structure (London, England : 1993), 2014).
# pEC50: −log10 of the molar value.
# What was measured:
# [1] = system: C3aR1 receptor; assay: Photoaffinity cross-linking of modified TLQP-21 peptide; assay type: binding, mouse; details: membranes from 3T3 cells, UV 365 nm 30 min; Figure 1B
# [2] = biological target: T1, human C3aR1 (Homo sapiens, UniProt Q16581); assay: β-arrestin recruitment assay in HTLA cells transfected with the C3aR1 receptor; assay type: cell-based; details: for EC50 times lower than that of C3a: human C3aR1, relative to C3a
# T1 sequence (Q16581 1-482): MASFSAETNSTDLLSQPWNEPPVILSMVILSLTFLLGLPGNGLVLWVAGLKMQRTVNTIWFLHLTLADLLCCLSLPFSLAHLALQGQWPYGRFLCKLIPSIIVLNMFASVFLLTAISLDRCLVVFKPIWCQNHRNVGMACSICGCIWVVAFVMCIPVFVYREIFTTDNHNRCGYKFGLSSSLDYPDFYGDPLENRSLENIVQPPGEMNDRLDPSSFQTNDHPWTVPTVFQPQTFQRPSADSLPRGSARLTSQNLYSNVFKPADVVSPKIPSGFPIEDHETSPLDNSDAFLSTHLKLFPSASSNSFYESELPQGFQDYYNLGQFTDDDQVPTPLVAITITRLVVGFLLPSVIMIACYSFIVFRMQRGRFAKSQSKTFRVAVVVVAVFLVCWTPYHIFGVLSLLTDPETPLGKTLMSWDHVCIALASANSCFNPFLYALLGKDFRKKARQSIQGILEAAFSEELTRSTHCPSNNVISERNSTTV
# [3] = system: rat stomach fundus; assay: Gastric contraction assay; details: for biological activity in fundus strip contraction: concentrations up to 10μM
# [4] = system: AMPK phosphorylation; assay: AMPK phosphorylation, western blotting in 3T3L1 adipocytes; assay type: cell-based, mouse; details: anti-Phospho-AMPK(Thr172) western blot
# Summary of the method: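 3T3-L1 cells from ATCC, differentiated to adipocytes with fetal bovine serum, dexamethasone, methylisobutylxanthine and insulin. Extracts (about 5×10^5 cells) taken up in SDS reducing sample buffer and run on NuPAGE. Primary antibody overnight at 4°C; tubulin as loading probe; peroxidase-coupled donkey secondaries. Semi-quantitative densitometry; ANOVA with Tukey post hoc tests.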
# [5] = system: 3T3L1 adipocytes; assay: Lipolysis assay in 3T3L1 adipocytes; assay type: cell-based, mouse; details: with isoproterenol, 3 hours incubation at 37°C
# Summary of the method: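 Adipocytes at day 8 of differentiation in 6-well plates. Starved 3 h in KRH with 1% BSA, then exposed to test compound with or without agonists/antagonists in KRH with 4% BSA. Media collected and heated at 60°C for 20 min to stop enzyme activity. Cells kept for protein content, or trypsinised for diameter and viability. At least three independent replicates.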
compound,measurement,setting,value
N=C(N)NCCC[C@H](NC(=O)COCC(c1ccccc1)c1ccccc1)C(=O)O [SB290157],cross-linking efficiency of modified TLQP-21 peptide in presence of antagonist,[1],substantial reduction
CC(C)C[C@H](NC(=O)[C@@H](N)[C@@H](C)O)C(=O)N[C@@H](CCC(N)=O)C(=O)N1CCC[C@H]1C(=O)N1CCC[C@H]1C(=O)N[C@@H](C)C(=O)N[C@@H](CO)C(=O)N[C@@H](CO)C(=O)N[C@@H](CCCNC(=N)N)C(=O)N[C@@H](CCCNC(=N)N)C(=O)N[C@@H](CCCNC(=N)N)C(=O)N[C@@H](Cc1c[nH]cn1)C(=O)N[C@@H](Cc1ccccc1)C(=O)N[C@@H](Cc1c[nH]cn1)C(=O)N[C@@H](Cc1c[nH]cn1)C(=O)N[C@@H](C)C(=O)N[C@@H](CC(C)C)C(=O)N1CCC[C@H]1C(=O)N1CCC[C@H]1C(=O)N[C@@H](C)C(=O)N[C@@H](CCCNC(=N)N)C(=O)O [TLQP-21],EC50 times lower than that of C3a,[2],approximately 3 times
CC(C)C[C@H](NC(=O)[C@H](C)NC(=O)[C@H](CO)NC(=O)[C@@H]1CCCN1C(=O)[C@@H]1CCCN1C(=O)[C@H](CCC(N)=O)NC(=O)[C@H](CC(C)C)NC(=O)[C@@H](N)[C@@H](C)O)C(=O)N[C@@H](CCCNC(=N)N)C(=O)N[C@@H](CCCNC(=N)N)C(=O)N[C@@H](CCCNC(=N)N)C(=O)N[C@@H](Cc1c[nH]cn1)C(=O)N[C@@H](Cc1ccc(O)cc1)C(=O)N[C@@H](Cc1c[nH]cn1)C(=O)N[C@@H](Cc1c[nH]cn1)C(=O)N[C@@H](C)C(=O)N[C@@H](CC(C)C)C(=O)N1CCC[C@H]1C(=O)N1CCC[C@H]1C(=O)N[C@@H](CO)C(=O)N[C@@H](CCCNC(=N)N)C(=O)O [human TLQP-21],EC50 times lower than that of C3a,[2],approximately 22 times
"C3a: human C3a peptide, first ligand identified for the C3aR1 [reference compound]",pEC50,"[2]; HTLA cells transfected with human C3aR1, Figure 1C",5.52
HFHHALPPAR [HFHH-10],biological activity (response) in fundus strip contraction,"[3]; 3μM, compared to mouse TLQP-21",~ 3%
same,biological activity (response) in fundus strip contraction,[3]; 6μM,62%
same,biological activity (response) in fundus strip contraction,[3]; 10μM,75%
TLQPPASSRRR [TLQP-11],biological activity in fundus strip contraction,[3],zero response
TLQPPASSRRRHFHHALAPAR [P18A],biological activity (response) in fundus strip contraction,"[3]; 3μM, compared to mouse TLQP-21",~ 65%
TLQPPASSRRRHFHHALPAAR [P19A],biological activity (response) in fundus strip contraction,"[3]; 3μM, compared to mouse TLQP-21",19%
same,biological activity (response) in fundus strip contraction,[3]; 6μM,35%
TLQPPASSRRRHFHHALPPAA [R21A],potentiation of AMPK phosphorylation,[4],does not potentiate
same,potentiation of isoproterenol-induced lipolysis,[5],does not potentiate
same,biological activity in fundus strip contraction,[3],complete loss of activity
same,block of the activity of a subsequent infusion of TLQP-21 (C3aR1 antagonism),"[3]; fundus strips, mutant given before TLQP-21",does not block
